From ChEMBL document CHEMBL1153437, “Inhibition of monoamine oxidase B by N-methyl-2-phenylmaleimides” (Bioorg Med Chem, 2009)
Active and inactive are the calls of the source. The calls are words filed in the database; no cut-off is given here.

Assays:
[1] = Stability in pH 7.4 sodium phosphate buffer assessed as hydrolysis at 100 uM after 30 mins; type: physicochemical; details: read-out: Activity
Method in brief: (§1)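 Compound (100 µM, or 10 µM where stated) in 100 mM sodium phosphate buffer, pH 6.4–8.0, with 4% DMSO, held at 37 °C in quartz cuvettes. UV–vis spectra (230–500 nm) recorded at intervals. Remaining compound was calculated from the loss of absorbance at its longest-wavelength maximum (337–354 nm) using its molar absorptivity; hydrolysis is expressed as percent.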

[2] = Inhibition of MAO-B in baboon liver microsome assessed as MMDP+ formation; type: microsomes, Papio hamadryas
Method in brief: (§2)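 Baboon liver mitochondrial fraction (0.15 mg protein/mL) as MAO-B source; substrate MMTP 30–120 µM with varied inhibitor concentrations, 4% DMSO cosolvent. Incubation at 37 °C for 10 min, stopped with perchloric acid, centrifuged; MMDP⁺ read at 420 nm (ε 25,000 M⁻¹). Ki from the x-intercept of a replot of Lineweaver–Burk slopes versus inhibitor concentration; single determination, replot R² ≥0.99.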

[3] = molecular target: T1, Amine oxidase [flavin-containing] B (Homo sapiens, UniProt P27338); assay: Inactivation of human […] assessed as half time at 0.8 mM; details: 800 µM
T1 sequence (P27338 whole entry): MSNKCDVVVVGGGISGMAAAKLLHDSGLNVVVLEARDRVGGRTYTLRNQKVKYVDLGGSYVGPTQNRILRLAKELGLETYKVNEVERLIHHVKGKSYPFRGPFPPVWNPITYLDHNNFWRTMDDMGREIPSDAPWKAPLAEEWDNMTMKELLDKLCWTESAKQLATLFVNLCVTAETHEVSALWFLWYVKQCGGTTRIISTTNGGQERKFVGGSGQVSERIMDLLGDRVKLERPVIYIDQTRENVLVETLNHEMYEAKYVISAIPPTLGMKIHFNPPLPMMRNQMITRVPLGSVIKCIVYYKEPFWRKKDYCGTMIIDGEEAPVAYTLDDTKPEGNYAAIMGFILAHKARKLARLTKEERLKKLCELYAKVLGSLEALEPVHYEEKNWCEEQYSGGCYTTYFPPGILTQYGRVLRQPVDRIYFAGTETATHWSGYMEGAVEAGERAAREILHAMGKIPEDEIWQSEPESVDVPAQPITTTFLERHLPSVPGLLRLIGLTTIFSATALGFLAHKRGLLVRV

[4] = Stability in pH 8 sodium phosphate buffer assessed as hydrolysis at 100 uM at 360 mins; type: physicochemical; details: read-out: Activity; method in brief: as §1
[5] = Stability in pH 6.4 to 8 phosphate buffer at 100 uM up to 360 mins; type: physicochemical; details: pH 6.4, 6 h; method in brief: as §1
Papio hamadryas [6] = species: Papio hamadryas; assay: Inhibition of MAO-B in baboon liver microsome assessed as MMDP+ formation at 14 uM up to 60 mins; type: microsomes
Method in brief: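 Baboon liver mitochondria (0.3 mg protein/mL) preincubated with inhibitor (14 µM) in 100 mM sodium phosphate pH 7.4 at 37 °C for 0, 15, 30 or 60 min. Then diluted to 0.15 mg protein/mL (inhibitor 7 µM final) with MMTP 90 µM and incubated 15 min at 37 °C. Perchloric acid stop, MMDP⁺ read at 420 nm; triplicate, mean ± SEM.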

[7] = Stability in pH 7.4 sodium phosphate buffer assessed as hydrolysis at 10 uM after 30 mins; type: physicochemical; details: read-out: Activity; method in brief: as §1
[8] = Stability in pH 7 sodium phosphate buffer assessed as hydrolysis at 100 uM at 360 mins; type: physicochemical; details: read-out: Activity; method in brief: as §1
[9] = Stability in pH 7.4 sodium phosphate buffer assessed as hydrolysis at 100 uM at 360 mins; type: physicochemical; details: read-out: Activity; method in brief: as §1
[10] = Stability in pH 6.4 to 8 phosphate buffer at 100 uM; type: physicochemical; details: pH 6.4, 100 µM; method in brief: as §1
Papio hamadryas [11] = species: Papio hamadryas; assay: Competitive inhibition of MAO-B in baboon liver microsome by Lineweaver-Burke plot; type: microsomes; method in brief: as §2
Papio hamadryas [12] = species: Papio hamadryas; assay: Inhibition of MAO-B in baboon liver microsome assessed as MMDP+ formation at 13 uM after 240 mins relative to control; values are per cent of control
Papio hamadryas [13] = species: Papio hamadryas; assay: Inhibition of MAO-B in baboon liver microsome assessed as MMDP+ formation at 13 uM after 30 mins relative to control; values are per cent of control
Papio hamadryas [14] = species: Papio hamadryas; assay: Inhibition of MAO-B in baboon liver microsome assessed as MMDP+ formation at 13 uM after 120 mins relative to control; values are per cent of control
Papio hamadryas [15] = species: Papio hamadryas; assay: Inhibition of MAO-B in baboon liver microsome assessed as MMDP+ formation at 13 uM after 60 mins relative to control; values are per cent of control
Papio hamadryas [16] = species: Papio hamadryas; assay: Inhibition of MAO-B in baboon liver microsome assessed as MMDP+ formation at 13 uM after 180 mins relative to control; values are per cent of control

| SMILES | degraded at 0.5 h, 100 µM [1] [%] | Ki [2] [µM] | further results |
| --- | --- | --- | --- |
| Cc1cccc(C2=CC(=O)N(C)C2=O)c1 | 40 | 8.6 | – |
| CN1C(=O)C=C(c2cccc(Br)c2)C1=O | 40 | 6.99 | – |
| CCN1C(=O)C=CC1=O [N-ETHYLMALEIMIDE] | – | – | Time [3]: 8 h |
| CN1C(=O)C=C(c2cccc(C(F)(F)F)c2)C1=O | 40 | 11 | – |
| CN1C(=O)C=C(c2ccccc2)C1=O | 2.8 | 3.49 | degraded at 6 h, 100 µM [4]: 73.8%; Activity [5]: Stable; Activity (Papio hamadryas [6]): inactive; degraded at 0.5 h, 10 µM [7]: 1%; degraded at 6 h, 100 µM [8]: 13%; degraded at 6 h, 100 µM [9]: 31.4%; Activity [10]: Stable |
| CN1C(=O)C=C(c2cccc(F)c2)C1=O | 40 | 5.73 | – |
| COc1cccc(C2=CC(=O)N(C)C2=O)c1 | 40 | 8.56 | – |
| CN1C(=O)C=C(c2cccc(Cl)c2)C1=O | 40 | 6.66 | Activity (Papio hamadryas [11]): Active; residual activity (Papio hamadryas [12]): 84%; residual activity (Papio hamadryas [13]): 52%; residual activity (Papio hamadryas [14]): 68%; residual activity (Papio hamadryas [15]): 66%; residual activity (Papio hamadryas [16]): 80% |
